Measurements taken from the M2OR odorant receptor database.

Columns and labels:
Conditions in all cases: stereoisomer not certain
UniProt Q8VG27 = target: T1, UniProt Q8VG27
T1 sequence (whole entry): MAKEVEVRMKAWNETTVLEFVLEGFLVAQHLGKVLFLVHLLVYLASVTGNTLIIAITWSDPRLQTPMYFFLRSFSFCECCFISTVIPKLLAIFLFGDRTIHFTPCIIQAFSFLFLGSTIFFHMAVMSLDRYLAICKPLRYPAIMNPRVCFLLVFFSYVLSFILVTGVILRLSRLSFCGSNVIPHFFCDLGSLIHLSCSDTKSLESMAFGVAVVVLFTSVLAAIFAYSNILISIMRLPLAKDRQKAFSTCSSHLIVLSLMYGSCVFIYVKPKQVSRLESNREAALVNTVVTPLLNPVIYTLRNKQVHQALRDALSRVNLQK
How it was run: (§1)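 Whether a receptor–molecule pair is responsive (active) rests on the original authors' judgment that its measured signal was statistically different from baseline. Pairs without that judgment are non-responsive (inactive). Sources used varied assay methods, commonly transient luciferase assays in mammalian cell lines.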

UniProt Q8VG53 = target: T2, UniProt Q8VG53
T2 sequence (whole entry): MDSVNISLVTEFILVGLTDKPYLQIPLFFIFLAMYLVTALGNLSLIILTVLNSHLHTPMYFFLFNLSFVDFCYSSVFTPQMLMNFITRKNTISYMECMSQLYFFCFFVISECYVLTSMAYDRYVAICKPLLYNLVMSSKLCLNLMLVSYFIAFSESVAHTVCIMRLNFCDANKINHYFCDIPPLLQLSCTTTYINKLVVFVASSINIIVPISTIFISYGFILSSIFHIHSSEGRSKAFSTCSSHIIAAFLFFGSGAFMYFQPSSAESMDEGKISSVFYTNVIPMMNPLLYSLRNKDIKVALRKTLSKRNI
How it was run: as §1

UniProt Q8VG64 = target: T3, UniProt Q8VG64
T3 sequence (whole entry): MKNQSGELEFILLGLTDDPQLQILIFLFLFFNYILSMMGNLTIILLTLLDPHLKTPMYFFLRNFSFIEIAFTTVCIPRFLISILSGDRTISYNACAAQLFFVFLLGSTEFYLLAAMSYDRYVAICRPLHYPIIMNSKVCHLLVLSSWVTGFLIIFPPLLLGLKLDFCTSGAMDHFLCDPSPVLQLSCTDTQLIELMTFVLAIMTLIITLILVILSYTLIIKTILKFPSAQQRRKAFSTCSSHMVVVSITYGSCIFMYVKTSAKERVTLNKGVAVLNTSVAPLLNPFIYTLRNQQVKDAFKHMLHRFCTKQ
How it was run: as §1

UniProt Q8VGB9 = target: T4, UniProt Q8VGB9
T4 sequence (whole entry): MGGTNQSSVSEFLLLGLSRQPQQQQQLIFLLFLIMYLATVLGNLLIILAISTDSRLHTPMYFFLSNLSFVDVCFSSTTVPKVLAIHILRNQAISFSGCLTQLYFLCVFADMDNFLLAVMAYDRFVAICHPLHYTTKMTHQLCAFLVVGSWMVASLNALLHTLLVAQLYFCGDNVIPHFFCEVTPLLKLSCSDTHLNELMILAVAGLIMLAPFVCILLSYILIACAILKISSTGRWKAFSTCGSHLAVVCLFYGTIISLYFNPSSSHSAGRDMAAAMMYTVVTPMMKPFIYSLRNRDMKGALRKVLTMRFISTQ
How it was run: as §1

UniProt Q8VG49 = target: T5, UniProt Q8VG49
T5 sequence (whole entry): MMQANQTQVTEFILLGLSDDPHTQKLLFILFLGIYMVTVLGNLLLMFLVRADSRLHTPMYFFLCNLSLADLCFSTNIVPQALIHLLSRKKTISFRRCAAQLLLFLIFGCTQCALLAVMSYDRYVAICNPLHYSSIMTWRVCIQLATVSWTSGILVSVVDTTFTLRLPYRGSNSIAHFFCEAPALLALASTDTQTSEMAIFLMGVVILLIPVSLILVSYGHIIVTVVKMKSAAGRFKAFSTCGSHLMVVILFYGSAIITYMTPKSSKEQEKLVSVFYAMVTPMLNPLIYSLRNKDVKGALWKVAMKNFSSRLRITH
How it was run: as §1

UniProt Q8VG77 = target: T6, UniProt Q8VG77
T6 sequence (whole entry): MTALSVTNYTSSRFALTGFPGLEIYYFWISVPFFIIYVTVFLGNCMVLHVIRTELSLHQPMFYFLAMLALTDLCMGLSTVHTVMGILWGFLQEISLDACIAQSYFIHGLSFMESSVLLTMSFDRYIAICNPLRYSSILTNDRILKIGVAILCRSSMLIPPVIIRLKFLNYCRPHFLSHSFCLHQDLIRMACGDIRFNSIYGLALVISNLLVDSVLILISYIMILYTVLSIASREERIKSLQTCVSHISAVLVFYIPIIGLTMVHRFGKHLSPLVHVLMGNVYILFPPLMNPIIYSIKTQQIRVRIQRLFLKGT
How it was run: as §1

UniProt Q8VG96 = target: T7, UniProt Q8VG96
T7 sequence (whole entry): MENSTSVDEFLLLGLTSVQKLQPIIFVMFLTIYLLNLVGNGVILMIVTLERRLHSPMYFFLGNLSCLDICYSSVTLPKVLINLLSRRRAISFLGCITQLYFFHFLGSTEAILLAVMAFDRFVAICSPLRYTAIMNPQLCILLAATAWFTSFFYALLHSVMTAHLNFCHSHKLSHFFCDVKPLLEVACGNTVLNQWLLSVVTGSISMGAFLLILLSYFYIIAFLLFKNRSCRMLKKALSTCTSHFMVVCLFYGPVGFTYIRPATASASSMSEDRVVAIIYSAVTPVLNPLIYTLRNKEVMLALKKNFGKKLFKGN
How it was run: as §1

Measured: odorant receptor agonist call;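 further: active if original authors judged signal statistically different from baseline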

CCCCCC(C)O (stereo not drawn)
inactive: UniProt Q8VG27 | UniProt Q8VG53 | UniProt Q8VG64 | UniProt Q8VGB9

CC=Cc1ccc(OC)cc1
inactive: UniProt Q8VG27 | UniProt Q8VG53 | UniProt Q8VG64 | UniProt Q8VGB9

O=C1Cc2ccccc2O1
inactive: all assays above

CCCC(C)C(=O)OCC (stereo not drawn)
inactive: UniProt Q8VG27 | UniProt Q8VG53 | UniProt Q8VG64 | UniProt Q8VGB9

CCc1occc(=O)c1O
inactive: UniProt Q8VG27 | UniProt Q8VG53 | UniProt Q8VG64 | UniProt Q8VGB9

O=C1CCOc2ccccc21
inactive: all assays above

CCCCCCCCCS
active: UniProt Q8VG49
inactive: all other assays above

CCCCCCCCC=CC=O
inactive: UniProt Q8VG27 | UniProt Q8VG53 | UniProt Q8VG64 | UniProt Q8VGB9

C=CC(C)=CCC=C(C)CCC=C(C)C
inactive: UniProt Q8VG27 | UniProt Q8VG53 | UniProt Q8VG64 | UniProt Q8VGB9

CCCCCCOC(C)=O
inactive: all assays above

Cc1ccc(C(C)C)cc1
inactive: UniProt Q8VG27 | UniProt Q8VG53 | UniProt Q8VG64 | UniProt Q8VGB9

Cc1c(C)c(C)c(C=O)c(C)c1C
inactive: UniProt Q8VG27 | UniProt Q8VG53 | UniProt Q8VG64 | UniProt Q8VGB9

CCC(=O)O
inactive: all assays above

CCCCCCC(C=O)=Cc1ccccc1
inactive: UniProt Q8VG27 | UniProt Q8VG53 | UniProt Q8VG64 | UniProt Q8VGB9

C1CCOC1
inactive: UniProt Q8VG27 | UniProt Q8VG53 | UniProt Q8VG64 | UniProt Q8VGB9

CC(=O)OC1(C)CCC23CC1C(C)(C)C2CCC3C (stereo not drawn)
inactive: UniProt Q8VG27 | UniProt Q8VG53 | UniProt Q8VG64 | UniProt Q8VGB9

CCCC(=O)C(C)=O
inactive: all assays above

CCCCCCCCOC=O
inactive: UniProt Q8VG27 | UniProt Q8VG53 | UniProt Q8VG64 | UniProt Q8VGB9

CCC=CCCC=CC=O
inactive: UniProt Q8VG27 | UniProt Q8VG53 | UniProt Q8VG64 | UniProt Q8VGB9

C=CC(=C)CCC=C(C)CCC=C(C)C
inactive: UniProt Q8VG27 | UniProt Q8VG53 | UniProt Q8VG64 | UniProt Q8VGB9

O=C(O)CCCCCCCCC(=O)O
inactive: UniProt Q8VG27 | UniProt Q8VG53 | UniProt Q8VG64 | UniProt Q8VGB9

CCCCCC(C=O)=Cc1ccccc1
inactive: UniProt Q8VG27 | UniProt Q8VG53 | UniProt Q8VG64 | UniProt Q8VGB9

O=C(O)C1CCC1
inactive: UniProt Q8VG27 | UniProt Q8VG53 | UniProt Q8VG64 | UniProt Q8VGB9

c1ccccc1
inactive: all assays above

C1CCOCC1
inactive: UniProt Q8VG27 | UniProt Q8VG53 | UniProt Q8VG64 | UniProt Q8VGB9

CCc1ncc(C)nc1CC
inactive: UniProt Q8VG27 | UniProt Q8VG53 | UniProt Q8VG64 | UniProt Q8VGB9

CCCCCC(=Cc1ccccc1)C(OC)OC
inactive: UniProt Q8VG27 | UniProt Q8VG53 | UniProt Q8VG64 | UniProt Q8VGB9

CC(C)=CCCC(C)=CCOC(=O)C(C)C
inactive: UniProt Q8VG27 | UniProt Q8VG53 | UniProt Q8VG64 | UniProt Q8VGB9

CCCCCC=CCCC=O
inactive: UniProt Q8VG27 | UniProt Q8VG53 | UniProt Q8VG64 | UniProt Q8VGB9

CCCCCCC(C)O (stereo not drawn)
inactive: UniProt Q8VG27 | UniProt Q8VG53 | UniProt Q8VG64 | UniProt Q8VGB9

Cc1ccc2c(c1)OCC(=O)CO2
inactive: UniProt Q8VG27 | UniProt Q8VG53 | UniProt Q8VG64 | UniProt Q8VGB9

CNc1ccccc1C(=O)OC
inactive: UniProt Q8VG27 | UniProt Q8VG53 | UniProt Q8VG64 | UniProt Q8VGB9

CC(=O)C=CC1=C(C)CCCC1(C)C
inactive: UniProt Q8VG27 | UniProt Q8VG53 | UniProt Q8VG64 | UniProt Q8VGB9

OCC=Cc1ccccc1
inactive: UniProt Q8VG27 | UniProt Q8VG53 | UniProt Q8VG64 | UniProt Q8VGB9

CCSCC
inactive: UniProt Q8VG27 | UniProt Q8VG53 | UniProt Q8VG64 | UniProt Q8VGB9

CC1(C)CC(=O)CC(=O)C1
inactive: UniProt Q8VG27 | UniProt Q8VG53 | UniProt Q8VG64 | UniProt Q8VGB9

CCc1ccc(O)cc1
inactive: UniProt Q8VG27 | UniProt Q8VG53 | UniProt Q8VG64 | UniProt Q8VGB9

C=C(C)C1CCC(C)C(O)C1 (stereo not drawn)
inactive: UniProt Q8VG27 | UniProt Q8VG53 | UniProt Q8VG64 | UniProt Q8VGB9

C=CC(=O)CCCCC
inactive: UniProt Q8VG27 | UniProt Q8VG53 | UniProt Q8VG64 | UniProt Q8VGB9

COc1ccccc1
inactive: UniProt Q8VG27 | UniProt Q8VG53 | UniProt Q8VG64 | UniProt Q8VGB9

CCc1nccnc1CC
inactive: UniProt Q8VG27 | UniProt Q8VG53 | UniProt Q8VG64 | UniProt Q8VGB9

CCOC(=O)CC(C)C
inactive: UniProt Q8VG27 | UniProt Q8VG53 | UniProt Q8VG64 | UniProt Q8VGB9

CSSCc1ccco1
inactive: UniProt Q8VG53 | UniProt Q8VG64 | UniProt Q8VGB9
active: UniProt Q8VG27

CC(C)CS
inactive: UniProt Q8VG27 | UniProt Q8VG53 | UniProt Q8VG64 | UniProt Q8VGB9

CC(C)CCN
inactive: UniProt Q8VG27 | UniProt Q8VG53 | UniProt Q8VG64 | UniProt Q8VGB9

CCN(CC)CC
inactive: UniProt Q8VG27 | UniProt Q8VG53 | UniProt Q8VG64 | UniProt Q8VGB9

OCCCCCCCCCO
active: UniProt Q8VG64
inactive: UniProt Q8VG27 | UniProt Q8VG53 | UniProt Q8VGB9

Cc1ccc(OC(=O)C(C)C)cc1
inactive: UniProt Q8VG27 | UniProt Q8VG53 | UniProt Q8VG64 | UniProt Q8VGB9
